# Measured values taken from ChEMBL document CHEMBL1833926, “Bicyclic heteroaryl inhibitors of stearoyl-CoA desaturase: from systemic to liver-targeting inhibitors” (Bioorg Med Chem Lett, 2011).
# Calls of active or inactive are those of the source. The rule behind the calls is not given here.
# Test system: not listed separately
# Assay: Drug uptake in C57BL/6 mouse adipose tissue at 10 mg/kg, po after 6 hrs
# Type: ADME, organism-based, C57BL6
# Design: dose 10 mg/kg, route oral
# Settings: in vivo
# Method in brief: (§1)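 Single oral dose of 10 mg/kg in 0.5% methocel given to C57BL6 mice on normal chow. Drug levels measured 6 h post-dose in liver, white adipose, skin and Harderian glands. Liver/tissue fold selectivity taken from these levels.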
row,SMILES,Drug uptake
1,Cc1nc2nc(N3CCC(Oc4ccccc4C(F)(F)F)CC3)sc2c(=O)[nH]1,Not Active

# Test system: Mus musculus
# Assay: Inhibition of SCD1 activity in high carbohydrate diet fed C57BL/6 mouse assessed as reduction in conversion of [1-14C]stearic acid to [1-14C]oleic acid at 60 mg/kg, po after 3 hrs
# Type: functional, organism-based
# Design: dose 60 mg/kg
# Settings: C57BL6
# Method in brief: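 Mouse liver PD assay in C57BL6 mice on a high carbohydrate diet, n = 5/group. Compound given orally in 0.5% methocel. At 1 h, [1-14C]-stearic acid in 60% aqueous PEG 200 given iv. Livers harvested 2 h after tracer. Lipids hydrolyzed; SCD1 activity index = 14C-oleic/14C-stearic acid ratio.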
row,SMILES,inhibition
1,O=C(O)CCc1nc2nc(N3CCC(Oc4cc(F)ccc4Br)CC3)sc2c(=O)[nH]1,inactive

# Molecular target: Acyl-CoA (8-3)-desaturase (Homo sapiens) (UniProt O60427)
# Assay: Inhibition of delta-5 desaturase
# Settings: not given
# Sequence of Acyl-CoA (8-3)-desaturase (Homo sapiens) (O60427 whole entry, looked up): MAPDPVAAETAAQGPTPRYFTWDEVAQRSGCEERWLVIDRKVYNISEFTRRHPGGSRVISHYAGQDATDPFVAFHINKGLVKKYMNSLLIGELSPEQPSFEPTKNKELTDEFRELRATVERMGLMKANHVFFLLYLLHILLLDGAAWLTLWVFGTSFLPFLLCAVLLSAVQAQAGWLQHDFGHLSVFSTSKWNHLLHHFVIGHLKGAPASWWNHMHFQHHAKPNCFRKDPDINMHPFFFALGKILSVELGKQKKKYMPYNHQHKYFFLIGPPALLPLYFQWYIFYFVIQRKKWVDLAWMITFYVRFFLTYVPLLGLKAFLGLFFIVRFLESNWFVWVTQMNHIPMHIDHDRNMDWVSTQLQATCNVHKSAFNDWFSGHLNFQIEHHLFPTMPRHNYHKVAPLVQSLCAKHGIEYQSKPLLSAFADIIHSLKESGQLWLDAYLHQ
row,SMILES,inhibition
1,O=c1[nH]c(CO)nc2nc(N3CCC(Oc4ccccc4C(F)(F)F)CC3)sc12,inactive
2,Cc1ncc2sc(N3CCC(Oc4ccccc4C(F)(F)F)CC3)nc2n1,inactive
3,O=c1[nH]ccc2nc(N3CCC(Oc4ccccc4C(F)(F)F)CC3)sc12,inactive
4,Nc1nc2cnc(N3CCC(Oc4cc(F)ccc4Br)CC3)nc2s1,inactive
5,Fc1ccc(Br)c(OC2CCN(c3ncc4nc[nH]c4n3)CC2)c1,inactive
6,O=c1[nH]cnc2nc(N3CCC(Oc4ccccc4C(F)(F)F)CC3)sc12,inactive
7,Nc1ncnc2nc(N3CCC(Oc4ccccc4C(F)(F)F)CC3)sc12,inactive
8,Oc1nc2cnc(N3CCC(Oc4ccccc4C(F)(F)F)CC3)nc2[nH]1,inactive
9,Cc1nc2nc(N3CCC(Oc4ccccc4C(F)(F)F)CC3)sc2c(=O)[nH]1,inactive
10,FC(F)(F)c1ccccc1OC1CCN(c2ncnc3[nH]cnc23)CC1,inactive
11,FC(F)(F)c1ccccc1OC1CCN(c2nc3ncccc3s2)CC1,inactive

# Molecular target: T1, Acyl-CoA desaturase 1 (Rattus norvegicus, UniProt P07308)
# T1 sequence (P07308 whole entry): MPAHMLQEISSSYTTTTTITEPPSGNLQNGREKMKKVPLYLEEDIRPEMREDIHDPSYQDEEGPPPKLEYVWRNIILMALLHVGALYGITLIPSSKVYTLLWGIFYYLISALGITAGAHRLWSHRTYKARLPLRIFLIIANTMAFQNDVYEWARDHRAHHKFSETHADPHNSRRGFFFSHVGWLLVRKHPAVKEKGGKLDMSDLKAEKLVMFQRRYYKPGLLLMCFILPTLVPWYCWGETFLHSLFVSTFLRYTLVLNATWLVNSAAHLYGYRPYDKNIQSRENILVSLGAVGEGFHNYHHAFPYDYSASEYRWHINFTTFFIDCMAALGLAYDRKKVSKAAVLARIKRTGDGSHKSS
# Assay: Inhibition of SCD1 in rat Hep cells
# Type: cell-based
# Settings: not given
# Method in brief: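 Whole-cell SCD1 inhibition measured in rat hepatocytes, which express OATP transporters, in the presence of 10% fetal bovine serum; IC50 determined.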
row,SMILES,IC50 [nM]
1,O=C(O)CCc1nc2nc(N3CCC(Oc4cc(F)ccc4Br)CC3)sc2c(=O)[nH]1,168

# Molecular target: T2, Acyl-CoA 6-desaturase (Homo sapiens) (UniProt O95864)
# T2 sequence (whole entry): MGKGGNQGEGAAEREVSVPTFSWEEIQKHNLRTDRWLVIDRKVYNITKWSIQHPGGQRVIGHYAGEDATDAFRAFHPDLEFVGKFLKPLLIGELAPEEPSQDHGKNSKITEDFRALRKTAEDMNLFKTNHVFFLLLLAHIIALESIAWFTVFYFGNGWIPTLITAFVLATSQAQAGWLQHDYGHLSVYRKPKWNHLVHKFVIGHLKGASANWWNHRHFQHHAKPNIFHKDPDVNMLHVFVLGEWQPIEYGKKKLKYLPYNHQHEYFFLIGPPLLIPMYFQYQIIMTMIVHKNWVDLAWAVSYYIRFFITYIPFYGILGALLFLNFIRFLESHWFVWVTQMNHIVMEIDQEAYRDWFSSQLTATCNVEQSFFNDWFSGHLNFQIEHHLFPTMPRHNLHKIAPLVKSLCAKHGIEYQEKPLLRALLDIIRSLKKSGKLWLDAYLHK
# Assay: Inhibition of delta-6 desaturase
# Settings: not given
row,SMILES,inhibition
1,O=c1[nH]c(CO)nc2nc(N3CCC(Oc4ccccc4C(F)(F)F)CC3)sc12,inactive
2,Cc1ncc2sc(N3CCC(Oc4ccccc4C(F)(F)F)CC3)nc2n1,inactive
3,O=c1[nH]ccc2nc(N3CCC(Oc4ccccc4C(F)(F)F)CC3)sc12,inactive
4,Nc1nc2cnc(N3CCC(Oc4cc(F)ccc4Br)CC3)nc2s1,inactive
5,Fc1ccc(Br)c(OC2CCN(c3ncc4nc[nH]c4n3)CC2)c1,inactive
6,O=c1[nH]cnc2nc(N3CCC(Oc4ccccc4C(F)(F)F)CC3)sc12,inactive
7,Nc1ncnc2nc(N3CCC(Oc4ccccc4C(F)(F)F)CC3)sc12,inactive
8,Oc1nc2cnc(N3CCC(Oc4ccccc4C(F)(F)F)CC3)nc2[nH]1,inactive
9,Cc1nc2nc(N3CCC(Oc4ccccc4C(F)(F)F)CC3)sc2c(=O)[nH]1,inactive
10,FC(F)(F)c1ccccc1OC1CCN(c2ncnc3[nH]cnc23)CC1,inactive
11,FC(F)(F)c1ccccc1OC1CCN(c2nc3ncccc3s2)CC1,inactive

# Test system: HepG2
# Assay: Ratio of IC50 for SCD1 in human HepG2 cells to IC50 for SCD1 in rat Hep cells
# Type: cell-based
# Settings: not given
# Method in brief: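 Fold shift computed as hHepG2 whole-cell IC50 over rat hepatocyte IC50.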
row,SMILES,Ratio IC50
1,O=C(O)CCc1nc2nc(N3CCC(Oc4cc(F)ccc4Br)CC3)sc2c(=O)[nH]1,145

# Test system: not listed separately
# Assay: Drug uptake in C57BL/6 mouse liver at 10 mg/kg, po after 6 hrs
# Type: ADME, organism-based, C57BL6
# Design: dose 10 mg/kg, route oral
# Settings: read-out: Drug uptake
# Method in brief: as §1
row,SMILES,concentration at 6 h [µM]
1,Cc1nc2nc(N3CCC(Oc4ccccc4C(F)(F)F)CC3)sc2c(=O)[nH]1,21.8

# Test system: not listed separately
# Assay: Ratio of drug uptake in liver to adipose tissue in C57BL/6 mouse at 10 mg/kg, po after 6 hrs
# Type: ADME, organism-based, C57BL6
# Design: dose 10 mg/kg, route oral
# Settings: in vivo
# Method in brief: as §1
row,SMILES,Ratio
1,O=C(O)CCc1nc2nc(N3CCC(Oc4cc(F)ccc4Br)CC3)sc2c(=O)[nH]1,31

# Test system: not listed separately
# Assay: Apparent permeability across pig LLC-PK1 cells
# Type: ADME, cell-based, Sus scrofa
# Settings: not given
row,SMILES,Papp [×10⁻⁶ cm/s]
1,O=C(O)CCc1nc2nc(N3CCC(Oc4cc(F)ccc4Br)CC3)sc2c(=O)[nH]1,2

# Test system: not listed separately
# Assay: Ratio of drug uptake in liver to skin in C57BL/6 mouse liver at 10 mg/kg, po after 6 hrs
# Type: ADME, organism-based, C57BL6
# Design: dose 10 mg/kg, route oral
# Settings: in vivo
# Method in brief: as §1
row,SMILES,Ratio
1,O=C(O)CCc1nc2nc(N3CCC(Oc4cc(F)ccc4Br)CC3)sc2c(=O)[nH]1,22
2,Cc1nc2nc(N3CCC(Oc4ccccc4C(F)(F)F)CC3)sc2c(=O)[nH]1,7

# Test system: not listed separately
# Assay: Ratio of drug uptake in liver to harderian glands in C57BL/6 mouse at 10 mg/kg, po after 6 hrs
# Type: ADME, organism-based, C57BL6
# Design: dose 10 mg/kg, route oral
# Settings: in vivo
# Method in brief: as §1
row,SMILES,Ratio
1,Cc1nc2nc(N3CCC(Oc4ccccc4C(F)(F)F)CC3)sc2c(=O)[nH]1,1.1

# Molecular target: T1, Acyl-CoA desaturase 1
# Assay: Inhibition of rat SCD1 in rat liver microsome
# Settings: not given
row,SMILES,IC50 [nM]
1,O=C(O)CCc1nc2nc(N3CCC(Oc4cc(F)ccc4Br)CC3)sc2c(=O)[nH]1,266
2,O=c1[nH]c(CO)nc2nc(N3CCC(Oc4ccccc4C(F)(F)F)CC3)sc12,2
3,Cc1ncc2sc(N3CCC(Oc4ccccc4C(F)(F)F)CC3)nc2n1,54
4,O=c1[nH]ccc2nc(N3CCC(Oc4ccccc4C(F)(F)F)CC3)sc12,85
5,Nc1nc2cnc(N3CCC(Oc4cc(F)ccc4Br)CC3)nc2s1,1
6,O=c1[nH]cnc2nc(N3CCC(Oc4ccccc4C(F)(F)F)CC3)sc12,7
7,Nc1ncnc2nc(N3CCC(Oc4ccccc4C(F)(F)F)CC3)sc12,56
8,Cc1nc2nc(N3CCC(Oc4ccccc4C(F)(F)F)CC3)sc2c(=O)[nH]1,8
9,FC(F)(F)c1ccccc1OC1CCN(c2nc3ncccc3s2)CC1,83

# Test system: not listed separately
# Assay: Drug uptake in C57BL/6 mouse liver at 60 mg/kg, po after 3 hrs
# Type: ADME, organism-based, C57BL6
# Design: dose 60 mg/kg, route oral
# Settings: read-out: Drug uptake
# Method in brief: (§2)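 Drug levels in liver and plasma measured in the mouse liver PD study. C57BL6 mice on a high carbohydrate diet received an oral dose in 0.5% methocel. Samples were taken 3 h post-dose, with livers harvested 2 h after iv [1-14C]-stearic acid tracer.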
row,SMILES,concentration at 3 h [µM]
1,O=C(O)CCc1nc2nc(N3CCC(Oc4cc(F)ccc4Br)CC3)sc2c(=O)[nH]1,3.3

# Molecular target: T3, Stearoyl-CoA desaturase (Homo sapiens, UniProt O00767)
# T3 sequence (O00767 whole entry): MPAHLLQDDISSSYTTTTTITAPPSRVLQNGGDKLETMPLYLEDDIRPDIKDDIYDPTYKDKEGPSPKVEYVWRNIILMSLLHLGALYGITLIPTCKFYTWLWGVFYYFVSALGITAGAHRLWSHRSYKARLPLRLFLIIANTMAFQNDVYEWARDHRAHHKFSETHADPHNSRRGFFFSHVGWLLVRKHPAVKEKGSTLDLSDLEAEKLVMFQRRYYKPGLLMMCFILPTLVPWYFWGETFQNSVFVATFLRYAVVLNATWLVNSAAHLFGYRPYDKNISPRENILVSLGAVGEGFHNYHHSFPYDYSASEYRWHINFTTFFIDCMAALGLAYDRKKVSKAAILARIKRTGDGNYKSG
# Assay: Inhibition of SCD1 in human HepG2 cells
# Type: cell-based
# Settings: not given
row,SMILES,IC50 [nM]
1,O=C(O)CCc1nc2nc(N3CCC(Oc4cc(F)ccc4Br)CC3)sc2c(=O)[nH]1,24300
2,O=c1[nH]c(CO)nc2nc(N3CCC(Oc4ccccc4C(F)(F)F)CC3)sc12,16
3,Cc1ncc2sc(N3CCC(Oc4ccccc4C(F)(F)F)CC3)nc2n1,182
4,O=c1[nH]ccc2nc(N3CCC(Oc4ccccc4C(F)(F)F)CC3)sc12,268
5,Nc1nc2cnc(N3CCC(Oc4cc(F)ccc4Br)CC3)nc2s1,17
6,O=c1[nH]cnc2nc(N3CCC(Oc4ccccc4C(F)(F)F)CC3)sc12,29
7,Cc1nc2nc(N3CCC(Oc4ccccc4C(F)(F)F)CC3)sc2c(=O)[nH]1,59
8,FC(F)(F)c1ccccc1OC1CCN(c2nc3ncccc3s2)CC1,755

# Test system: HepG2
# Assay: Ratio of IC50 for SCD1 in human HepG2 cells to IC50 for rat SCD1
# Type: cell-based
# Settings: not given
# Method in brief: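 Fold shift computed as hHepG2 whole-cell IC50 over the SCD1-induced rat liver microsomal enzyme IC50.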
row,SMILES,Ratio IC50
1,O=C(O)CCc1nc2nc(N3CCC(Oc4cc(F)ccc4Br)CC3)sc2c(=O)[nH]1,91

# Test system: not listed separately
# Assay: AUC (0 to 24 hrs) in C57BL/6 mouse at 10 mg/kg, po
# Type: ADME, organism-based, C57BL6
# Design: time < 24 hr, dose 10 mg/kg, route oral
# Settings: whole blood
# Method in brief: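 Oral gavage, 10 mg/kg in 0.5% methocel, to C57BL6 mice; whole blood exposure measured over 0–24 h as AUC.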
row,SMILES,AUC(0-t) at 24 h [µM·h]
1,Cc1nc2nc(N3CCC(Oc4ccccc4C(F)(F)F)CC3)sc2c(=O)[nH]1,30

# Test system: not listed separately
# Assay: Plasma concentration in C57BL/6 mouse at 60 mg/kg, po after 3 hrs
# Type: ADME, organism-based, C57BL6
# Design: dose 60 mg/kg, route oral
# Settings: not given
# Method in brief: as §2
row,SMILES,concentration at 3 h [µM]
1,O=C(O)CCc1nc2nc(N3CCC(Oc4cc(F)ccc4Br)CC3)sc2c(=O)[nH]1,0.2
